A word on the IC50: it is the concentration that inhibits the measured activity by half. Read a low IC50 as greater potency in that assay.

Activity calls are given as the source filed them. No cut-off for these calls is given here.

Activity and IC50 data for five compounds are collected here from ChEMBL document CHEMBL1150427, “Hybrids of 1-deoxynojirimycin and aryl-1,2,3-triazoles and biological studies related to angiogenesis” (Bioorg Med Chem, 2008).

Series [1] has as its system BAEC. As to the kind of experiment: Inhibition of angiogenesis in BAEC assessed as inhibition of endothelial tube formation at 0.1 mM after 24 hrs. In kind it is functional. Particulars: Bos taurus. The method in brief: (§1)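 BAECs were pretreated with compound for 24 h, then resuspended at 3×10⁴ cells/0.1 ml in RPMI 1640 with 10 ng/ml bFGF plus compound; controls received bFGF alone. Cells were layered on polymerised growth-factor-reduced Matrigel and incubated for 8 h at 37 °C in 5% CO₂. Tubes were counted by light microscopy in at least five fields and averaged. Each compound was tested at least twice.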

The subject of series [2] is BAEC. Nature of the series: Inhibition of ERK1/2 levels in BAEC at 200 uM after 24 hrs by Western blot. In kind it is functional, cell-based. Particulars: Bos taurus. The procedure, abridged: (§2)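 BAECs were treated at 0, 100 or 200 µM for 24 h, then lysed in RIPA buffer with protease inhibitors. Protein was quantified by micro-BCA. Lysates were separated by SDS–PAGE and transferred to PVDF, then probed overnight at 4 °C with antibodies to cyclin D1, ERK, phospho-ERK and β-actin (loading control). Detection used HRP secondaries and ECL. Experiments were repeated at least twice.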
A general note: Immunoblotting shows a protein as a band on a membrane.

For series [3], the species on record is Bos taurus. As to the kind of experiment: Inhibition of ERK1/2 phosphorylation in BAEC at 200 uM after 24 hrs by Western blot. The method in brief:
as §2

Series [4] can be described thus: Cell cycle arrest in BAEC assessed as accumulation at S phase at 200 uM after 24 hrs by flow cytometer relative to control. Format: functional, cell-based. Particulars: Bos taurus. The procedure, abridged:
(§3)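 BAECs were seeded overnight in RPMI 1640 with 10% FBS, then exposed to compound for 24 h with a DMSO control. Cells were trypsinised, washed in DPBS and fixed in 70% ethanol at −20 °C for at least 2 h. They were treated with 200 µg/ml RNase A at 25 °C for 30 min, then stained with 50 µg/ml propidium iodide at 4 °C for 30 min. DNA content of 10,000 nuclei was read by flow cytometry, and G0/G1, S and G2/M percentages were derived. Each experiment was run at least twice.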

For series [5], the species on record is Bos taurus. As to the kind of experiment: Inhibition of ERK1/2 phosphorylation in BAEC at 100 uM after 24 hrs by Western blot. The method in brief: as §2
Series [6] deals with BAEC. Nature of the series: Inhibition of stress fiber assembly in BAEC by fluorescence staining with FITC phalloidin. In kind it is functional, cell-based. The following applies: Bos taurus. The method in brief: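 BAECs were grown overnight on glass coverslips, then exposed to compound for 24 h. Cells were fixed in 4% paraformaldehyde, permeabilised with 0.1% Triton X-100 and blocked with 1% BSA. F-actin was stained with FITC-phalloidin (2 µg/ml, 30 min) and imaged by confocal microscopy at 40× oil. Experiments were repeated at least twice.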

Series [7] concerns BAEC. Nature of the series: Inhibition of cyclin D1 expression in BAEC at 200 uM after 24 hrs by Western blot. The following applies: Bos taurus. In kind it is functional, cell-based. The procedure, abridged: as §2
Series [8] has as its system BAEC. Nature of the series: Inhibition of ERK1/2 levels in BAEC at 100 uM after 24 hrs by Western blot. In kind it is functional, cell-based. Particulars: Bos taurus. The procedure, abridged: as §2
A short description of series [9]: (§4) Inhibition of Bacillus stearothermophilus alpha glucosidase. Further details: species or system Geobacillus stearothermophilus.
The test system of series [10] is BAEC. As to the kind of experiment: Inhibition of cyclin D1 expression in BAEC at 100 uM after 24 hrs by Western blot. Format: functional, cell-based. The following applies: Bos taurus. The procedure, abridged: as §2
In series [11] the test system is BAEC. Nature of the series: Inhibition of angiogenesis in BAEC assessed as inhibition of endothelial tube formation at 0.2 mM after 24 hrs. Format: functional. Particulars: Bos taurus. The procedure, abridged: as §1
The test system of series [12] is BAEC. Nature of the series: Increase in FITC-labeled concanavalin A binding to BAEC at 50 uM after 24 hrs by flow cytometer. In kind it is functional. Particulars: Bos taurus. The procedure, abridged:
(§5)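 Cultured BAECs were exposed to compound (50 µM) for 24 h, harvested and washed in DPBS. About 5×10⁵ cells were incubated in DPBS/1% BSA with 2 µg/mL FITC-labelled Con A or L-PHA for 1 h at 4 °C, washed twice, and fluorescence histograms were recorded by FACS. Each experiment was done at least twice.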
A general note: In flow cytometry, cells or beads pass a laser one at a time.

Series [13] in a line: Cell cycle arrest in BAEC assessed as accumulation at G2/M phase at 200 uM after 24 hrs by flow cytometer relative to control. Format: functional, cell-based. Particulars: Bos taurus. The method in brief: as §3
The nature of series [14]: Cell cycle arrest in BAEC assessed as accumulation at G0/G1 phase at 200 uM after 24 hrs by flow cytometer relative to control. Format: functional, cell-based. The following applies: Bos taurus. The procedure, abridged: as §3
The subject of series [15] is BAEC. Nature of the series: Effect on cell cycle of BAEC assessed as induction of G1 phase arrest at 200 uM after 24 hrs by flow cytometer relative to control. In kind it is functional, cell-based. The following applies: Bos taurus. The method in brief:
as §3

Series [16] deals with BAEC. As to the kind of experiment: Decrease in FITC-labeled phytohemagglutininin-L binding to BAEC at 50 uM after 24 hrs by flow cytometer. The following applies: Bos taurus. Format: functional, cell-based. The procedure, abridged: as §5
The test system of series [17] is Geobacillus stearothermophilus. The series is described as §4.
Series [18] is described as follows: Growth inhibition of BAEC after 48 hrs by MTT assay. Also noted: species or system Bos taurus. Particulars: cattle. The method in brief:
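BAECs (3×10³ per well) were seeded overnight in RPMI 1640 with 10% FBS, then given compounds at 10⁻⁶–10⁻³ M for 48 h. MTT was added to a final 0.5 mg/mL for 3 h at 37 °C. Formazan was dissolved in DMSO and read at 570 nm. Samples were run in quadruplicate, with at least two independent experiments.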
In general terms: Formazan colour is commonly taken as a measure of viable cells.

For the compound `OC[C@@H]1[C@@H](O)[C@H](O)[C@@H](O)CN1CCCCCCCCOc1cccc(-c2cnn[nH]2)c1`, the result in series [1], in [2], in series [3], in series [5], in series [8] and in series [16] was inactive. Further, the Activity stood at 3.9% in series [4], 6.2% in series [13] and 87.6% in series [14]. In addition, the result in [6], in series [7], in series [10], in series [11], in series [12] and in series [15] was Active. In series [9], the half-inhibitory concentration (IC50) was 1.15 µM.

Turning to `COc1cccc(-c2cnn[nH]2)c1`, the outcome in series [17] and in series [11] was inactive.

Turning to `OC[C@@H]1[C@@H](O)[C@H](O)[C@@H](O)CN1CCCCOc1cccc(-c2cnn[nH]2)c1`, 6.07 µM corresponded to half-maximal inhibition in [9] (IC50). The result in series [11] and in series [16] was inactive. The result in [12] was Active.

On to `OC[C@@H]1[C@@H](O)[C@H](O)[C@@H](O)CN1CCCCCCOc1cccc(-c2cnn[nH]2)c1`, for which, in [9], the concentration for half-maximal inhibition (IC50) is 2.41 µM. The result in [11] and in [16] was inactive. Moreover, in series [12], the outcome was Active.

Turning to `OC[C@H]1NC[C@H](O)[C@@H](O)[C@@H]1O` [DUVOGLUSTAT], the Activity entry in series [18] was “Not Active”. Also, inhibition in series [9] was half-maximal at 1.67 µM (IC50). Moreover, the result in series [11] and in [16] was inactive. Further, the result in series [12] was Active.
